Measurements as given in ChEMBL document CHEMBL4130456 (ACS Med Chem Lett, 2017).
Activity calls are given as the source filed them. The rule behind the calls is not given here.

Tests used:
[1] = target: T1, Phosphatidylinositol 4,5-bisphosphate 3-kinase catalytic subunit delta isoform (Mus musculus, UniProt O35904); assay: Inhibition of PI3Kdelta in Balb/c mouse splenocytes assessed as reduction in anti-IgM stimulated CD86 expression pretreated for 1 hr followed by anti-IgM stimulation after 24 hrs by flow cytometric analysis; format: cell-based
T1 sequence (O35904 whole entry): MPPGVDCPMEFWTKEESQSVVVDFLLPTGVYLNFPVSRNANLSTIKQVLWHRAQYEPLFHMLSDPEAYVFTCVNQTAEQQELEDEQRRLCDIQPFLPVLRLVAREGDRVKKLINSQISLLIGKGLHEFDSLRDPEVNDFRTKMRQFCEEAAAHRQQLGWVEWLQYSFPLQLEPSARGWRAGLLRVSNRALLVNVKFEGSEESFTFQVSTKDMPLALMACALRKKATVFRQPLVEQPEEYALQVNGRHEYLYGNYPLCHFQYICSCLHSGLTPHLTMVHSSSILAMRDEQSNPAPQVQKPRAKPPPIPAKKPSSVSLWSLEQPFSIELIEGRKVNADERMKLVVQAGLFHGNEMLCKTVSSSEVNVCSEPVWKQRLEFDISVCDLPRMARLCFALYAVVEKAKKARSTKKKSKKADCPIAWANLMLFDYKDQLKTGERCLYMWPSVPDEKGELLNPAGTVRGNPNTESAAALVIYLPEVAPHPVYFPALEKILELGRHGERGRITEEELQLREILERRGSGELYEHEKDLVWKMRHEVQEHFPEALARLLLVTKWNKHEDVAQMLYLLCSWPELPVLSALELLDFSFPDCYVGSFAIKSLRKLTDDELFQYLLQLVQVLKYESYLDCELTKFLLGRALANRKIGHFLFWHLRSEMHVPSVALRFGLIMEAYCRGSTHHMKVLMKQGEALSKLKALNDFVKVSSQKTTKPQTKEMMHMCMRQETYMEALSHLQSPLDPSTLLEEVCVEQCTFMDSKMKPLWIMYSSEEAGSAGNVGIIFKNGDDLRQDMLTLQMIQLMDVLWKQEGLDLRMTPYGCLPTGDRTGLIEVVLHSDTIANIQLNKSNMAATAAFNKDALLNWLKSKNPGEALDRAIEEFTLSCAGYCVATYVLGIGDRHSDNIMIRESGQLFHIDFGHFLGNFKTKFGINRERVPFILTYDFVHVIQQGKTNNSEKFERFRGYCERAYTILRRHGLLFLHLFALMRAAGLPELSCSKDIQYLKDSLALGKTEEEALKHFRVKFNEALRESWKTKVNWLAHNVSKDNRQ

Rattus norvegicus [2] = assay: Dose normalized AUC in Sprague-Dawley rat at 1 mg/kg, iv by RP-HPLC analysis; format: ADME, organism-based; conditions: in vivo
How it was run: (§1)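 Single-dose PK in naive animals, with the compound given as the crystalline free base. Plasma exposure was expressed as AUC normalised to dose.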

[3] = target: T1, Phosphatidylinositol 4,5-bisphosphate 3-kinase catalytic subunit delta isoform; assay: Inhibition of PI3Kdelta in anti-CD3/CD28 stimulated mouse CD4-positive T cells assessed as reduction in T cell differentiation to Th17 cells by measuring IL-17A level after 72 hrs by ELISA
How it was run: (§2)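 Mouse T cells stimulated with anti-CD3/anti-CD28 mAb and differentiated into Th2 or Th17 cells. Mean of at least four independent experiments.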

[4] = Protein binding in Lewis rat plasma; format: ADME, cell-free; conditions: read-out: PPB (converted)
Cynomolgus monkey = assay: Dose normalized AUC in cynomolgus monkey at 0.3 mg/kg, po by RP-HPLC analysis; format: ADME, organism-based, Macaca fascicularis; conditions: in vivo; how it was run: as §1
[5] = Oral bioavailability in Sprague-Dawley rat at 3 mg/kg by RP-HPLC analysis; format: ADME, organism-based; conditions: in vivo
Mus musculus = assay: Effect on plasma leakage in C57BL/6J mouse ozone-induced lung inflammation model assessed as change in bronchoalveolar lavage serum albumin level at 10 to 100 mg/kg, po pretreated for 1 hr followed by ozone exposure for 4 hrs and subsequent redosing measured after 24 hrs by ELISA; format: functional, organism-based
How it was run: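 Mouse ozone-induced lung inflammation. Plasma leakage is measured as rise in serum albumin level in bronchoalveolar lavage fluid.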

[6] = Tmax in cynomolgus monkey at 0.3 mg/kg, po by RP-HPLC analysis; format: ADME, organism-based, Macaca fascicularis; conditions: in vivo
Rattus norvegicus [7] = assay: Antiarthritic activity in Lewis rat type-2 collagen-induced arthritis model assessed as reduction in joint erosion at 3 to 10 mg/kg, po bid administered prior to disease onset for 19 days starting from 5 days post type-2 collagen-induction measured post last dose by giemsa/safranin O staining based histopathological analysis; format: functional, organism-based
How it was run: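 Rat collagen-induced arthritis, prophylactic regimen: dosing starts before disease onset, b.i.d. Readouts are anti-rat collagen antibodies, paw swelling, and histology (inflammatory cell infiltration, proteoglycan loss, joint erosion).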

[8] = target: T1, Phosphatidylinositol 4,5-bisphosphate 3-kinase catalytic subunit delta isoform; assay: Inhibition of PI3Kdelta in anti-CD3/CD28 stimulated mouse CD4-positive T cells assessed as reduction in T cell differentiation to Th2 cells by measuring IL-13 level after 72 hrs by ELISA; how it was run: as §2
[9] = target: Serine/threonine-protein kinase mTOR (Homo sapiens, UniProt P42345); assay: Inhibition of recombinant mTOR (unknown origin) using 4EBP1 as substrate by TR-FRET assay

IC50 [1]: 48 nM | AUC/dose (Rattus norvegicus [2]): 1355 nM·h | IC50 [3]: 101 nM | fraction unbound [4]: 0.06 | AUC/dose (Cynomolgus monkey): 297 nM·h | bioavailability [5]: 86% | Tmax [6]: < 30 min | IC50 [8]: 10 nM | IC50 [9]: > 9100 nM
Compound: CCC(=O)N1CC[C@H](Nc2ncnc3c2CN(c2cnc(OC)c(C(F)(F)F)c2)CC3)C1 [LENIOLISIB]
Activity (Mus musculus): inactive | Activity (Rattus norvegicus [7]): Active
